ChEMBL document CHEMBL5303300, “EUbOPEN Chemogenomics Library - Multiplex” (2023)
“And” between values parts separate entries of the source, which are not always exact repeats. Identical values can stand only once.

Test system: HEK-293T
Test: Multiplex assay against HEK293T
Format: toxicity, cell-based
Settings: human, number of replicates 2
Outline: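 Live cells carried four stains from seeding: Hoechst33342, BioTracker Green Microtubule Cytoskeleton Dye, MitoTracker Red and Annexin V Alexa Fluor 680. They were imaged on a CQ1 microscope at 37°C and 5% CO2 after compound addition. Using CellPathfinder machine-learning gating, cells were split into Hoechst high-intensity objects or normal cells, normal cells into healthy, pyknosed or fragmented nuclei, and pyknosed cells into mitotic or apoptotic; tubulin, mitochondrial-mass and membrane-permeability phenotypes are per cents of healthy-nucleus cells.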

[1] = 12 h, 1 µM, compound concentration 1 uM
[2] = 12 h, 10 µM, compound concentration 10 uM
[3] = 24 h, 1 µM, compound concentration 1 uM
[4] = 24 h, 10 µM, compound concentration 10 uM
[5] = 48 h, 1 µM, compound concentration 1 uM
[6] = 48 h, 10 µM, compound concentration 10 uM

Cc1cccc(S(=O)(=O)N(C)[C@H](C)CCN2CCC(C)CC2)c1.Cl
Population Apoptotic (%) [1]: 51% and 50%
Population Fragmented Nuclei (%) [1]: 4% and 1%
Population Healthy Nuclei (%) [1]: 81% and 80%
Population Hoechst High Intensity Objects (%) [1]: 5% and 6%
Population Membrane Permeable-Phenotype (%) [1]: 4% and 6%
Population Mitochondria Different-Phenotype (%) [1]: 16%
Population Mitotic Cells (%) [1]: 48% and 50%
Population Normal (%) [1]: 94% and 93%
Population Pyknosed Nuclei (%) [1]: 13% and 17%
Population Tubulin-Different-Phenotype (%) [1]: 61% and 51%
Total Cell Count [1]: 635 and 449
Population Apoptotic (%) [2]: 52% and 62%
Population Fragmented Nuclei (%) [2]: 4% and 3%
Population Healthy Nuclei (%) [2]: 81% and 74%
Population Hoechst High Intensity Objects (%) [2]: 7% and 9%
Population Membrane Permeable-Phenotype (%) [2]: 3% and 4%
Population Mitochondria Different-Phenotype (%) [2]: 24% and 29%
Population Mitotic Cells (%) [2]: 47% and 37%
Population Normal (%) [2]: 92% and 90%
Population Pyknosed Nuclei (%) [2]: 14% and 22%
Population Tubulin-Different-Phenotype (%) [2]: 70% and 65%
Total Cell Count [2]: 550 and 400
Population Apoptotic (%) [3]: 45% and 63%
Population Fragmented Nuclei (%) [3]: 6% and 2%
Population Healthy Nuclei (%) [3]: 85% and 82%
Population Hoechst High Intensity Objects (%) [3]: 6% and 9%
Population Membrane Permeable-Phenotype (%) [3]: 4%
Population Mitochondria Different-Phenotype (%) [3]: 7% and 10%
Population Mitotic Cells (%) [3]: 54% and 36%
Population Normal (%) [3]: 93% and 90%
Population Pyknosed Nuclei (%) [3]: 8% and 15%
Population Tubulin-Different-Phenotype (%) [3]: 36% and 37%
Total Cell Count [3]: 943 and 563
Population Apoptotic (%) [4]: 64% and 54%
Population Fragmented Nuclei (%) [4]: 4% and 3%
Population Healthy Nuclei (%) [4]: 79% and 83%
Population Hoechst High Intensity Objects (%) [4]: 9% and 6%
Population Membrane Permeable-Phenotype (%) [4]: 4% and 3%
Population Mitochondria Different-Phenotype (%) [4]: 15% and 9%
Population Mitotic Cells (%) [4]: 35% and 45%
Population Normal (%) [4]: 90% and 93%
Population Pyknosed Nuclei (%) [4]: 16% and 12%
Population Tubulin-Different-Phenotype (%) [4]: 50% and 49%
Total Cell Count [4]: 552 and 801
Population Apoptotic (%) [5]: 15% and 36%
Population Fragmented Nuclei (%) [5]: 10% and 7%
Population Healthy Nuclei (%) [5]: 84% and 86%
Population Hoechst High Intensity Objects (%) [5]: 8% and 6%
Population Membrane Permeable-Phenotype (%) [5]: 5% and 3%
Population Mitochondria Different-Phenotype (%) [5]: 0% and 3%
Population Mitotic Cells (%) [5]: 85% and 63%
Population Normal (%) [5]: 91% and 93%
Population Pyknosed Nuclei (%) [5]: 4% and 5%
Population Tubulin-Different-Phenotype (%) [5]: 16% and 20%
Total Cell Count [5]: 2361 and 1220
Population Apoptotic (%) [6]: 39% and 41%
Population Fragmented Nuclei (%) [6]: 11% and 10%
Population Healthy Nuclei (%) [6]: 83%
Population Hoechst High Intensity Objects (%) [6]: 9% and 8%
Population Membrane Permeable-Phenotype (%) [6]: 7%
Population Mitochondria Different-Phenotype (%) [6]: 1% and 3%
Population Mitotic Cells (%) [6]: 60% and 58%
Population Normal (%) [6]: 90% and 91%
Population Pyknosed Nuclei (%) [6]: 5%
Population Tubulin-Different-Phenotype (%) [6]: 27%
Total Cell Count [6]: 1730 and 1106
